The results in this text go back to ChEMBL document CHEMBL4312018, “Novel benzimidazole phosphonates as potential inhibitors of protein prenylation” (Bioorg Med Chem Lett, 2019).

Experiment [1] has as its target geranylgeranyltransferase type-I (Rattus norvegicus, UniProt P53610+Q04631). Kind of experiment: Inhibition of recombinant rat GGtase-1 expressed in Escherichia coli using dansyl-GCVLL as substrate after 1.5 hrs by spectrofluorimetric analysis.
Experiment [2] has as its target Protein farnesyltransferase (Rattus norvegicus, UniProt Q02293+Q04631). The experiment is described as follows: Inhibition of recombinant rat FTase expressed in Escherichia coli using dansyl-GCVLS as substrate after 1.5 hrs by spectrofluorimetric analysis.
The target of experiment [3] is T1, Farnesyl pyrophosphate synthase (Homo sapiens) (UniProt P14324).
T1 sequence (whole entry): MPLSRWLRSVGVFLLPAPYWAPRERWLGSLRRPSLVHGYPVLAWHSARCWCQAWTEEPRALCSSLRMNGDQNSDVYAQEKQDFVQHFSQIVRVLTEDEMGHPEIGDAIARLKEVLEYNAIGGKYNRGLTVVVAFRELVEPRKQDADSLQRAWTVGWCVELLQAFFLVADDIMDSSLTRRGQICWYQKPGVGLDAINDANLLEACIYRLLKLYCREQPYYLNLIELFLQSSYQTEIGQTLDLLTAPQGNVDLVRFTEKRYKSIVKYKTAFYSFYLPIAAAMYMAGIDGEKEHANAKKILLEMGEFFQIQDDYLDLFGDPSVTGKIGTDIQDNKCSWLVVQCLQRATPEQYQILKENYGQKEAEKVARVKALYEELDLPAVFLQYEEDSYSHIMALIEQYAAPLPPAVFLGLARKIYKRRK

Experiment [4] has as its target T2, Geranylgeranyl transferase type-2 (Homo sapiens) (UniProt P53611+Q92696). The experiment is described as follows: Inhibition of GGTase-2 in human RPMI8226 cells assessed as ratio of calnexin to Rab6 level at 5 mM after 48 hrs by immunoblot analysis relative to control. The format is cell-based. The gist of the method: (§1)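 After 48 h treatment, RPMI-8226 cells were extracted with Triton X-114 to give a detergent (membrane) fraction, which was immunoblotted for Rab6. Rab6 band density was normalized to calnexin and expressed relative to untreated cells. Blots are representative of three independent studies.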

The target of experiment [5] is T2, Geranylgeranyl transferase type-2 (Homo sapiens). Kind of experiment: Inhibition of GGTase-2 in human RPMI8226 cells assessed as ratio of calnexin to Rab6 level at […] after 48 hrs by immunoblot analysis relative to control. Type of experiment: cell-based. (In general: In western blotting, separated proteins are transferred to a membrane and probed.)
Experiment [6] has as its target T1, Farnesyl pyrophosphate synthase (Homo sapiens). This is another data set of the same source.
Experiment [7] concerns the target T3, Protein farnesyltransferase (Homo sapiens) (UniProt P49354+P49356). Kind of experiment: Inhibition of FTase in human RPMI8226 cells assessed as disruption of H-ras farnesylation at 1 to 5 mM incubated for 48 hrs by immunoblot analysis. Type of experiment: cell-based.
The target of experiment [8] is T2, Geranylgeranyl transferase type-2 (Homo sapiens). The experiment is described as follows: Inhibition of GGtase-2 in human RPMI8226 cells assessed as increase in intracellular lambda light chain level at 1 to 5 mM incubated for 48 hrs […]. Type of experiment: cell-based. Summed up: (§2)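 RPMI-8226 cells were incubated 48 h with the compound or medium alone. Intracellular lambda light chain was quantified by ELISA and expressed as percent of untreated control (mean ± SD, n=3). Significance versus control was judged by t-test, p<0.05.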

The target of experiment [9] is T4, Farnesyl pyrophosphate synthase (Homo sapiens, UniProt P14324).
T4 sequence (P14324 whole entry): T1 sequence (whole entry)
The experiment is described as follows: Inhibition of FDPS (unknown origin) using [14C] IPP and GPP as substrate preincubated for 10 mins followed by substrate addition and measured after 30 min by liquid scintillation counting method.

The target of experiment [10] is T2, Geranylgeranyl transferase type-2 (Homo sapiens). The experiment is described as follows: Inhibition of GGtase-2 in human cells assessed as minimum effective dose required for increase in intracellular lambda chain level after 48 hrs by ELISA. Type of experiment: cell-based. Summed up: (§3)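 The lowest effective concentration in RPMI-8226 cells after 48 h requires both criteria below: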
(In general: In an ELISA, binding on a coated surface is turned into a signal by an enzyme label.)

Experiment [11] has the same target. The experiment is described as follows: Inhibition of GGTase-2 in human RPMI8226 cells assessed as ratio of calnexin to Rab6 level at 1 mM after 48 hrs by immunoblot analysis relative to control. Type of experiment: cell-based. Summed up: as §1
Experiment [12] concerns the target T5, Geranylgeranyl transferase type I (Homo sapiens) (UniProt P49354+P53609). The experiment is described as follows: Inhibition of GGtase-1 in human RPMI8226 cells assessed as disruption of Rap1a geranylgeranylation at 1 to 5 mM incubated for 48 hrs by immunoblot analysis. The format is cell-based.
For experiment [13], the target named is T6, Geranylgeranyl transferase type-2 (Rattus norvegicus, UniProt Q08602+Q08603).
T6 sequence (Q08603 whole entry): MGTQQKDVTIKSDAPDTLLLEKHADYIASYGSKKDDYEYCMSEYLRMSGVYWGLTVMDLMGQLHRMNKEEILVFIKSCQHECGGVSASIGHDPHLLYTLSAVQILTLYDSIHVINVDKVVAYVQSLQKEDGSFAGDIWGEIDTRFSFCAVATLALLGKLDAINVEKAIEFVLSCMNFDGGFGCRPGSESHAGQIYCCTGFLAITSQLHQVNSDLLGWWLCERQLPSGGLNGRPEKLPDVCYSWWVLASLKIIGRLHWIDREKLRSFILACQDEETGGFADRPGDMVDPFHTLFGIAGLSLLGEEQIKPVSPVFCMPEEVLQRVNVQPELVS
T6 sequence (Q08602 whole entry): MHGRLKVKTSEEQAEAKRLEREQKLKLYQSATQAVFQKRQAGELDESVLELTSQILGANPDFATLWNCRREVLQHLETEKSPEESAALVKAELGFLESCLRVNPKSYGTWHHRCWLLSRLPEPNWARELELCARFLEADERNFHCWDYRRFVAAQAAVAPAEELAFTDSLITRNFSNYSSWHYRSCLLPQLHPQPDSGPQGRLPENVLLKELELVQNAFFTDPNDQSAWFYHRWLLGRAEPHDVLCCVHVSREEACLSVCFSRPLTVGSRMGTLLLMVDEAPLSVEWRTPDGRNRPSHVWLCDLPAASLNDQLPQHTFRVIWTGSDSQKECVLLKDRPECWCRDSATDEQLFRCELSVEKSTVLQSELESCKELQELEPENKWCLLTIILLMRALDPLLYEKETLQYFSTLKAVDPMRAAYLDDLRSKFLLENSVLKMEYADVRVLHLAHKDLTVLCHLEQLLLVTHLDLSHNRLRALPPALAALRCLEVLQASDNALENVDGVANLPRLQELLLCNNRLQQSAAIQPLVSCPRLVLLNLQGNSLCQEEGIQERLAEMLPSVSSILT
Kind of experiment: Inhibition of recombinant rat RabGGTase expressed in Escherichia coli using Rab7 as substrate and [3H]geranylgeranyl pyrophosphate after 20 mins by liquid scintillation analysis.

The target in experiment [14] is T2, Geranylgeranyl transferase type-2 (Homo sapiens). The experiment is described as follows: Inhibition of GGtase-2 in human cells assessed as minimum effective dose causing => 20% decrease in Rab6 level after 48 hrs by immunoblot analysis. Type of experiment: cell-based. The gist of the method: as §3
Experiment [15] addresses T7, Geranylgeranyl pyrophosphate synthase (Homo sapiens, UniProt O95749).
T7 sequence (O95749 whole entry): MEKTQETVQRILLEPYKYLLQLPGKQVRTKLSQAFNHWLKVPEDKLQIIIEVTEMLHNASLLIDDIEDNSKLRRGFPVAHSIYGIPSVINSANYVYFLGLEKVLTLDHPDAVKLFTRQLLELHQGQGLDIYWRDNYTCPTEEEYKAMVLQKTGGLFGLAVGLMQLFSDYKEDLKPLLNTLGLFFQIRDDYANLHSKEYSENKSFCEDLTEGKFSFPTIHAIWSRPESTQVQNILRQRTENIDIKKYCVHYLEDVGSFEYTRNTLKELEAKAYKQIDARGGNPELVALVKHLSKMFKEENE
The experiment is described as follows: Inhibition of GGDPS (unknown origin) using [14C] IPP and FPP as substrate preincubated for 10 mins followed by substrate addition and measured after 30 min by liquid scintillation counting method.

The target of experiment [16] is T1, Farnesyl pyrophosphate synthase (Homo sapiens). Kind of experiment: Inhibition of FDPS in human RPMI8226 cells assessed as unmodified Rap1a level at =< 1 mM after 48 hrs by immunoblot analysis. The format is cell-based. Summed up:
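RPMI-8226 cells were exposed for 48 h. The lowest effective concentration counts only when two read-outs agree. Unmodified Rap1a must be visible on immunoblot of whole-cell lysate, using an antibody that detects only unmodified protein.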

Experiment [17] addresses T5, Geranylgeranyl transferase type I (Homo sapiens). The experiment is described as follows: Inhibition of GGtase-1 in human RPMI8226 cells assessed as disruption of Rap1a geranylgeranylation after 48 hrs immunoblot analysis. Type of experiment: cell-based.
Experiment [18] deals with T8, geranylgeranyltransferase type-I (Rattus norvegicus) (UniProt P53610+Q04631). Kind of experiment: Activation of recombinant rat GGtase-1 expressed in Escherichia coli using dansyl-GCVLL as substrate after 1.5 hrs by spectrofluorimetric analysis.
Experiment [19] deals with T2, Geranylgeranyl transferase type-2 (Homo sapiens). The experiment is described as follows: Inhibition of GGtase-2 in human RPMI8226 cells assessed as increase in intracellular lambda chain at =< 1 mM level after 48 hrs by ELISA. Type of experiment: cell-based. The gist of the method: as §2
For experiment [20] the target is unchanged. Kind of experiment: Inhibition of GGtase-2 in human RPMI8226 cells assessed as decrease in Rab6 level at =< 1 mM after 48 hrs by immunoblot analysis relative to control. Type of experiment: cell-based. Summed up: as §1
The species named for the next experiment is Homo sapiens. The experiment is described as follows: Selectivity ratio of IC50 for GGDPS (unknown origin) to IC50 for FDPS (unknown origin).
The target of experiment [21] is T8, geranylgeranyltransferase type-I (Rattus norvegicus). Kind of experiment: Activation of recombinant rat GGtase-1 expressed in Escherichia coli assessed as enzyme activity at 1000 uM using dansyl-GCVLL as substrate after 1.5 hrs by spectrofluorimetric analysis relative to control.
Experiment [22] deals with T1, Farnesyl pyrophosphate synthase (Homo sapiens). The experiment is described as follows: Inhibition of FDPS in human RPMI8226 cells assessed as increase in intracellular lambda chain level at =< 1mM after 48 hrs by ELISA. Type of experiment: cell-based. Summed up:
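RPMI-8226 cells were exposed for 48 h, and intracellular lambda light chain was measured by ELISA as percent of untreated control. The lowest effective concentration also requires unmodified Rap1a to be visible on whole-cell-lysate immunoblot with an unmodified-specific antibody. The ELISA rise must be statistically significant.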

Experiment [23] concerns the target T3, Protein farnesyltransferase (Homo sapiens). The experiment is described as follows: Inhibition of FTase in human RPMI8226 cells assessed as disruption of H-ras farnesylation after 48 hrs by immunoblot analysis. The format is cell-based.

Calls of active or inactive are those of the source.

The IC50 is the concentration that gives 50% inhibition.

For `O=C(O)C(Cn1cnc2ccccc21)P(=O)(O)O` (centres undefined), the IC50 in [1] is greater than 1000 µM; in experiment [2] it was 125 µM; in experiment [9], greater than 100 µM; in experiment [13], 198 µM; in experiment [15], greater than 100 µM. In addition, the LED in experiment [3], in experiment [6], in [10] and in experiment [14] was 1 mM throughout. Further, the fold change (FC) in experiment [4] came to 0.3; in experiment [11], 0.6. Further, the FC in [5] is 0.4. The inhibition result in experiment [7] and in [12] was “inactive” each time. For the same molecule, the inhibition result in [8] is “Active”.

In the case of `Cc1cc2ncn(CC(P(=O)(O)O)P(=O)(O)O)c2cc1C`, the inhibition result in [16], in [17], in [19], in experiment [20], in experiment [22] and in experiment [23] was “inactive” in each case. Besides, the IC50 in experiment [1] is greater than 1000 µM; in [2], greater than 1000 µM; in [9], 0.69 µM; in [13], 534 µM; in experiment [15] it was 41 µM. For the same molecule, the figures for the Activity result in experiment [18] and in experiment [21] were “Dose-dependent effect” and 560%, respectively. Besides, the Ratio IC50 in the experiment filed under Homo sapiens came out at 59.
